The values that follow come from ChEMBL document CHEMBL4028904, “Discovery of a Novel Series of Tankyrase Inhibitors by a Hybridization Approach” (J Med Chem, 2017).

Converted amounts (≈) assume the structure as drawn.

The test system of data set [1] is Mus musculus. As to the kind of experiment: Toxicity in immunocompetent BDF1 mouse allografted with mouse P388 cells assessed as body weight change at 15 to 30 mg/kg, po administered qd for 10 days measured on day 12 post last dose. It counts as organism-based. The note with it: in vivo, 240 h.
Data set [2] is described as follows: Oral bioavailability in Sprague-Dawley rat at 14 mg/kg measured up to 24 hrs postdose. It is filed as ADME, organism-based. The note with it: in vivo.
The nature of data set [3]: Kinetic solubility of the compound in PBS buffer at pH 7.4 at 25 degC after 2 hrs. It counts as physicochemical. The note with it: read-out: Kinetic_solubility.
Data set [4] is described as follows: Oral bioavailability in Beagle dog at 7 mg/kg measured up to 24 hrs postdose. It is filed as ADME, organism-based, Canis lupus familiaris. The settings on record: in vivo.
For data set [5], the target named is Protein mono-ADP-ribosyltransferase PARP12 (Homo sapiens, UniProt Q9H0J9). The experiment in a line: Inhibition of human PARP12 using NAD+ as substrate by fluorescence assay.
Another data set addresses Cytochrome P450 2C9 (Homo sapiens, UniProt P11712). The experiment in a line: Inhibition of CYP2C9 in human liver microsomes using tolbutamide as substrate after 30 mins by LC-MS/MS analysis. It counts as ADME. For orientation: Liver microsomes are vesicles of endoplasmic reticulum, rich in cytochrome P450 enzymes.
Data set [6] deals with Protein mono-ADP-ribosyltransferase PARP4 (Homo sapiens, UniProt Q9UKK3). As to the kind of experiment: Inhibition of human PARP4 using NAD+ as substrate by fluorescence assay.
The target of the next data set is Cytochrome P450 2D6 (Homo sapiens, UniProt P10635). As to the kind of experiment: Inhibition of CYP2D6 in human liver microsomes using dextromethorphan as substrate after 30 mins by LC-MS/MS analysis. It is filed as ADME.
Data set [7] concerns the target Protein mono-ADP-ribosyltransferase PARP14 (Homo sapiens, UniProt Q460N5). The experiment in a line: Inhibition of human PARP14 using NAD+ as substrate by fluorescence assay.
In data set [8] the target is Maternal embryonic leucine zipper kinase (Homo sapiens) (UniProt Q14680). As to the kind of experiment: Inhibition of MELK (unknown origin) at 10 uM after 60 mins in presence of [gamma-33P]-ATP by microplate scintillation counting. The procedure, abridged: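 A panel of 320 wild-type protein kinases was screened with the compound at 10 μM. Activity is reported as percent inhibition.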

Data set [9] has as its target Protein mono-ADP-ribosyltransferase PARP10 (Homo sapiens, UniProt Q53GL7). As to the kind of experiment: Inhibition of human PARP10 using NAD+ as substrate by fluorescence assay.
The subject of a further data set is Liver. The experiment in a line: Intrinsic clearance in human liver microsomes at 3 uM incubated up to 45 mins in presence of NADPH by LC-MS/MS analysis. It is filed as ADME, microsome. The settings on record: 0.75 h.
Data set [10] has as its system Mus musculus. As to the kind of experiment: Toxicity in immunodeficient nude Balb/c mouse xenografted with human COLO320DM cells assessed as animal discomfort at 15 to 60 mg/kg, po administered qd for 10 days measured on days 12, 17 and 21 post last dose. The note with it: in vivo, 240 h.

Chain of Protein mono-ADP-ribosyltransferase PARP12 (Q9H0J9 whole entry): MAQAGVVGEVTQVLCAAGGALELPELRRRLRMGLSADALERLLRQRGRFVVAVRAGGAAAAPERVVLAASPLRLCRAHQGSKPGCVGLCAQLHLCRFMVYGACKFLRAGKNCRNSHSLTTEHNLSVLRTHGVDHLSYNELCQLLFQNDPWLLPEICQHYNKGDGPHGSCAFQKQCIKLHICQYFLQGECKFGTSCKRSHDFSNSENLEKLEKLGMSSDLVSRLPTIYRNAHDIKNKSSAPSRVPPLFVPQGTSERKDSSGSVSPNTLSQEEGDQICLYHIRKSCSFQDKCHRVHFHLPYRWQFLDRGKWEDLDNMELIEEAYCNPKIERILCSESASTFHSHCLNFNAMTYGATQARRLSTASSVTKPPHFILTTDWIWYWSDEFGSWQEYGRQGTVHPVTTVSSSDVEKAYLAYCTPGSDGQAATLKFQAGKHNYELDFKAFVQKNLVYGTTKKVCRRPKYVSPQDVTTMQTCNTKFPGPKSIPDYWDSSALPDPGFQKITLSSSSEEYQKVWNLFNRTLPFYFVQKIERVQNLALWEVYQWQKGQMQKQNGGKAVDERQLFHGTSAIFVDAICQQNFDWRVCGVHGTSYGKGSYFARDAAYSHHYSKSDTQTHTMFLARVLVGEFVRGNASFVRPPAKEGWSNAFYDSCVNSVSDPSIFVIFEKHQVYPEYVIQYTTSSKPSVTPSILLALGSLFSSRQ
Chain of Cytochrome P450 2D6 (P10635 whole entry): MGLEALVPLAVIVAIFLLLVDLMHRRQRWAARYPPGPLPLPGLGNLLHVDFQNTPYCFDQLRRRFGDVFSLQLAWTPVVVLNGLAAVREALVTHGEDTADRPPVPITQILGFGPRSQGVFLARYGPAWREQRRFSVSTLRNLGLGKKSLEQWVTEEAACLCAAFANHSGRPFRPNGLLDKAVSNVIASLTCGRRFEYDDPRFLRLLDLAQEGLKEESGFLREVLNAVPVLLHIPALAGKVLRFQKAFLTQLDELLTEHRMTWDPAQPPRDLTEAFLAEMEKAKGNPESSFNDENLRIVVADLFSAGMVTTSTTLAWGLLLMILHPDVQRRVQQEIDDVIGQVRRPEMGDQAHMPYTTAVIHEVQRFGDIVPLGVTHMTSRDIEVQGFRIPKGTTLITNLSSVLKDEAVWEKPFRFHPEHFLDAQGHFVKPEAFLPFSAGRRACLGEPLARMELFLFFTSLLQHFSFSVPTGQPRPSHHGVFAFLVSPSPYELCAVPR
Chain of Protein mono-ADP-ribosyltransferase PARP10 (Q53GL7 whole entry): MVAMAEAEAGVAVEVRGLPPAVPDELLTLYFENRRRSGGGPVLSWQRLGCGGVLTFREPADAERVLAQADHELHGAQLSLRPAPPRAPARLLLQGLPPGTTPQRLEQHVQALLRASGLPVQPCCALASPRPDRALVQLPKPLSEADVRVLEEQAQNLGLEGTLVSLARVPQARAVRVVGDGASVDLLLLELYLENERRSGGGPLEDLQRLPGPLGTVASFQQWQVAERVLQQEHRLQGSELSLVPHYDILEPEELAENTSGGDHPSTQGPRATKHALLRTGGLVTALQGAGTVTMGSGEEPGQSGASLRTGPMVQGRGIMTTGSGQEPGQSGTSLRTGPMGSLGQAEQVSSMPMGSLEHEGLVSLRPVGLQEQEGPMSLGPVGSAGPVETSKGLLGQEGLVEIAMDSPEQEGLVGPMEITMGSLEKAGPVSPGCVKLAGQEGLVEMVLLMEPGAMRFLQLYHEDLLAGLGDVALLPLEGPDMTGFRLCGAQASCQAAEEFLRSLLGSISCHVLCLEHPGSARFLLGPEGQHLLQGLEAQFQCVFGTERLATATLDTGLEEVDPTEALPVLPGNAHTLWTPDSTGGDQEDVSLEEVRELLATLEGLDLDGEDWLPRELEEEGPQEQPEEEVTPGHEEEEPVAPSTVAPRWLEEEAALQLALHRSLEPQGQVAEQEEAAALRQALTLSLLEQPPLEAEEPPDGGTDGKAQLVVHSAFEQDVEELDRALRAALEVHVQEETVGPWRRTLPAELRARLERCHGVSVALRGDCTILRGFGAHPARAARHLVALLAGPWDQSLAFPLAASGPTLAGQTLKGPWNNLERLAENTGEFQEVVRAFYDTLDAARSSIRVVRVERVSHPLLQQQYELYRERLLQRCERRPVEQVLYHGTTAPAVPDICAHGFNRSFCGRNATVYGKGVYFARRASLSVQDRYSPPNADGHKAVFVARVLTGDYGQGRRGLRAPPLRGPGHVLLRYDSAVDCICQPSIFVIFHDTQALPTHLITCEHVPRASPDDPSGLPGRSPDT
Chain of Protein mono-ADP-ribosyltransferase PARP14 (Q460N5 whole entry): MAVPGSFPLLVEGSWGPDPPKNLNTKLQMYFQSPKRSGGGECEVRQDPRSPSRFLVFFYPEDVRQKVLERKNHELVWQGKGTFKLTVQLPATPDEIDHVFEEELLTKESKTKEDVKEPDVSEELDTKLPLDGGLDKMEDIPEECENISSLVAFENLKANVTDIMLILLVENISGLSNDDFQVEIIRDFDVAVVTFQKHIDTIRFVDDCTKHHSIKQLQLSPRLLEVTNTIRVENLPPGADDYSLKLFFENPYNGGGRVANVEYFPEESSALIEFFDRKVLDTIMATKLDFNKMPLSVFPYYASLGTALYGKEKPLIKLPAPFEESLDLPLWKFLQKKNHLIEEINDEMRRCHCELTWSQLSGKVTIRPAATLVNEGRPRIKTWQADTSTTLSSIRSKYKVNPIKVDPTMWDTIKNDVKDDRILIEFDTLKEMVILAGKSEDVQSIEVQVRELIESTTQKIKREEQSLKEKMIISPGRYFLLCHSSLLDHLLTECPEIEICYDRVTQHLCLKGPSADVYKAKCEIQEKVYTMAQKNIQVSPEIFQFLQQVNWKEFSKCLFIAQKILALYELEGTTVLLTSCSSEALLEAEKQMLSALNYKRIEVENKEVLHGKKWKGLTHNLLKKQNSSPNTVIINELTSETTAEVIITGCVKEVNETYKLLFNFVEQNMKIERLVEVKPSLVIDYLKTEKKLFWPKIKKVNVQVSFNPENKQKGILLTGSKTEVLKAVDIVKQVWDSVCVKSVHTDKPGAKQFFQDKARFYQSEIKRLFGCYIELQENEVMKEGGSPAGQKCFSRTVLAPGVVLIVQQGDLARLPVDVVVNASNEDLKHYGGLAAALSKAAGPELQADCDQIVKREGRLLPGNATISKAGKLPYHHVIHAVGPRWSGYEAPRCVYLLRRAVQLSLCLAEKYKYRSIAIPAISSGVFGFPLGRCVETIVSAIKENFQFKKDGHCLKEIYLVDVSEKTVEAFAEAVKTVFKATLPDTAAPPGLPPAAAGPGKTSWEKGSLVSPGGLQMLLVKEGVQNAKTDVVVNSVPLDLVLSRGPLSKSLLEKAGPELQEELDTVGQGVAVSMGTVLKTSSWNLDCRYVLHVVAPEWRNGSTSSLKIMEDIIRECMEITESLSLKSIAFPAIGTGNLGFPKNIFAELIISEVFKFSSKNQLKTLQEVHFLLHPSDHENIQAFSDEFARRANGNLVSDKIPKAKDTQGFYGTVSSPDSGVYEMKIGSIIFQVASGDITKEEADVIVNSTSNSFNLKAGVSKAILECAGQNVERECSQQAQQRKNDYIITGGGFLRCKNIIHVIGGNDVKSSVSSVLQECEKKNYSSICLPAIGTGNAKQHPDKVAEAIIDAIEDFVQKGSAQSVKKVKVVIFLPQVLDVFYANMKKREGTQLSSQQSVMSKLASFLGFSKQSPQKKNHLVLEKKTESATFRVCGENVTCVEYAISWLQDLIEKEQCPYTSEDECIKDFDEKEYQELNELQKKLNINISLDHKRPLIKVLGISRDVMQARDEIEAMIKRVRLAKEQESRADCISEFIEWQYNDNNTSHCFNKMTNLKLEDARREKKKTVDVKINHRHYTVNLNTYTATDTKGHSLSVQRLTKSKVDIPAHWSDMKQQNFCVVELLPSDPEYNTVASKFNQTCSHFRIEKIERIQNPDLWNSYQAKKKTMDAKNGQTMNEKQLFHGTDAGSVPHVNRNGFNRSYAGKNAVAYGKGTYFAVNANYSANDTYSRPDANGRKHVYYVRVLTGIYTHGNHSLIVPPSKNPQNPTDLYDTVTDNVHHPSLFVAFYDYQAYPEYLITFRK
Chain of Maternal embryonic leucine zipper kinase (Homo sapiens) (Q14680 whole entry, looked up): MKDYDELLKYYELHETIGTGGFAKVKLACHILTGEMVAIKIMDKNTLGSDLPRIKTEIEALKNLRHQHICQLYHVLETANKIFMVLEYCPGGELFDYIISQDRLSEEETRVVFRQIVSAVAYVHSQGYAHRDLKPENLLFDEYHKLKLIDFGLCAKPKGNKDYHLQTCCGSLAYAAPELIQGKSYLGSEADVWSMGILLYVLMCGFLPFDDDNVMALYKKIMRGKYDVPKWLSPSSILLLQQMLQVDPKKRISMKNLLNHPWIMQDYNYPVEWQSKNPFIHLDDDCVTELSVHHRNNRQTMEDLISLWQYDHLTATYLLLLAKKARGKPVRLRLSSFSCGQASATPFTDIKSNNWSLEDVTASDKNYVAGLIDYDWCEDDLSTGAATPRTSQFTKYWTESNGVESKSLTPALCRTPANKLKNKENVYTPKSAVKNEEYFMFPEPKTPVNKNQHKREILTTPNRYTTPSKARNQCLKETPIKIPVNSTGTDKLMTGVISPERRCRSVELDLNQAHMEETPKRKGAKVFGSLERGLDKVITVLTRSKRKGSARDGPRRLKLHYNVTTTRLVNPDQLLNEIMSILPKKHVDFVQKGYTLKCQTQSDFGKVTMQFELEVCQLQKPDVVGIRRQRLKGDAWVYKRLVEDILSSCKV

Take `N#Cc1ccc2c(c1)[nH]c(=O)n2[C@H]1C[C@H](c2nnc(-c3ccncn3)n2-c2ccccc2Cl)C1`: the Activity result in the data set with Mus musculus [1] and in the data set with Mus musculus [10] was “Non-Toxic” each time. Also, the bioavailability (in general, the share of a dose that reaches the circulation, judged against a reference dose that is usually intravenous) in [2] amounted to 35%; in data set [4], 91%. Moreover, the solubility kinetic at 2 h in data set [3] was found to be 31.2 µM (≈ 14.6 µg/mL). For the same molecule, the 50% inhibitory concentration (IC50) (as a rule, the concentration that gives 50% inhibition) was > 10 µM in [5]; 11.9 µM at Cytochrome P450 2C9; > 100 µM in data set [6]; > 25 µM at Cytochrome P450 2D6; > 10 µM in [7]; > 10 µM in [9]. Also, in data set [8], the inhibition (in general, the share of the control response that was lost under treatment) turned out to be 70%. Also, the CLH in the data set on Liver was determined as 14.8 µL/min/mg.
